Experiment [1] deals with T1, Type-2 angiotensin II receptor (Rattus norvegicus, UniProt P35351).
T1 sequence (P35351 whole entry): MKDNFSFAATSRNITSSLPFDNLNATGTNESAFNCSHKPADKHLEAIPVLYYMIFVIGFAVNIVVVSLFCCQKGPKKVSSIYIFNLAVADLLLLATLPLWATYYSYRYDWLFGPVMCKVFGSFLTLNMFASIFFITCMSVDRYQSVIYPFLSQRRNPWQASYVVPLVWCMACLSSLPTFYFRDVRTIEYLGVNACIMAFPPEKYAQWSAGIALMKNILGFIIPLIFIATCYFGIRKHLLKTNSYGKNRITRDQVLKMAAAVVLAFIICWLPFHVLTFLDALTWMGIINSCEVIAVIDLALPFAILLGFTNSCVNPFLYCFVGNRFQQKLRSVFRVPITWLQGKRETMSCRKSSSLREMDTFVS
Kind of experiment: Inhibition of [125I]-[Sar1,Ile8]Ang II binding at rat angiotensin II (type 2) receptor. The method, boiled down:
(§1)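 AT2 binding uses rat isolated adrenal membrane homogenates with 10^-6 M losartan present. [125I][Sar1,Ile8]Ang II is the radioligand, and IC50 is 50% displacement of total specifically bound label. Duplicate determinations include DuP 753 and saralasin as internal standards. Intraassay variability 5%, interassay 20%.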

In the next experiment the test system is Rattus norvegicus. Put plainly: Effective dose to lower blood pressure by 30 mmHg in renal hypertensive rats on peroral administration. In kind it is functional. Particulars: po. The method in brief:
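Conscious renal artery-ligated hypertensive rats were dosed orally; vehicle was 0.05 mg/mL Na2CO3 in 0.5% methocel. Mean arterial pressure was monitored, n=6-9 per group. ED30 is the dose that lowers blood pressure by 30 mmHg.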

Experiment [2] concerns the target T2, Angiotensin II receptor (AT-1) type-1 (Rattus norvegicus, UniProt P29089+P25095).
T2 sequence (P29089 whole entry): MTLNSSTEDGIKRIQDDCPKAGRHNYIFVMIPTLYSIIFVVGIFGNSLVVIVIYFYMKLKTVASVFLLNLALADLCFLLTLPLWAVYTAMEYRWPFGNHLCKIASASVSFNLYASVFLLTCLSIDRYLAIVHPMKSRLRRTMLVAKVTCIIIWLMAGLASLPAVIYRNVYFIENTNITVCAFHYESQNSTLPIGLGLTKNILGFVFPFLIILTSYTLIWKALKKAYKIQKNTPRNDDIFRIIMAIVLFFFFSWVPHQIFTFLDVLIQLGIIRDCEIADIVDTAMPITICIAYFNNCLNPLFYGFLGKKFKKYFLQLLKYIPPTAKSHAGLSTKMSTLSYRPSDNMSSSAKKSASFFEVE
T2 sequence (P25095 whole entry): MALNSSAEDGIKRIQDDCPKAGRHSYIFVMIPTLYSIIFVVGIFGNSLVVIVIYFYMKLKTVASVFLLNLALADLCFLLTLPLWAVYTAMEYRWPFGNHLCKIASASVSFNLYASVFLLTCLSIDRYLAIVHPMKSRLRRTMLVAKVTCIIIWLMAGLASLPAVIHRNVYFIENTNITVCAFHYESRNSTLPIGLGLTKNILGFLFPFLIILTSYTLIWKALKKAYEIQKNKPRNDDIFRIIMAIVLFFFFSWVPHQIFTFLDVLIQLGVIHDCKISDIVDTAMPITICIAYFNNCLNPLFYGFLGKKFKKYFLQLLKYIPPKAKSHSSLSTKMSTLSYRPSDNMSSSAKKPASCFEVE
Kind of experiment: Inhibition of [125I]-[Sar1,Ile8]Ang II binding at rat angiotensin II (type 1) receptor. In kind it is protein assay. The method in brief: (§2)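 Rat isolated adrenal membrane homogenates with 10^-6 M PD123177 present to isolate the AT1 site. Radioligand is [125I][Sar1,Ile8]Ang II. IC50 is the concentration giving 50% displacement of total specifically bound radioligand. Run in duplicate against DuP 753 and saralasin as internal standards. Intraassay variability 5%, interassay 20%.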

Experiment [3] deals with T3, Angiotensin II receptor (Rattus norvegicus) (UniProt P29089+P25095+P35351). Put plainly: Ratio of IC50 at Angiotensin II type 1 and angiotensin II type 2 receptors. In kind it is protein assay. The method, boiled down: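 AT2 IC50 divided by AT1 IC50. Both come from [125I][Sar1,Ile8]Ang II displacement on rat adrenal membrane homogenates, with 10^-6 M losartan (AT2) or 10^-6 M PD123177 (AT1) present. Each was run in duplicate.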

For experiment [4], the target named is T3, Angiotensin II receptor (Rattus norvegicus). Put plainly: Relative inhibition of angiotensin II type 2 and angiotension II type 1 receptors in modified assay. In kind it is protein assay. The method in brief: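 Rat adrenal membrane homogenates with [125I][Sar1,Ile8]Ang II as radioligand. AT1 sites were measured with 10^-6 M PD123177 present and AT2 sites with 10^-6 M losartan present. IC50 is the concentration giving 50% displacement of specifically bound radioligand, run in duplicate against DuP 753 and saralasin standards. Intra-assay variability was 5% and inter-assay 20%. The value is the AT2 IC50 divided by the AT1 IC50.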

Experiment [5] addresses T2, Angiotensin II receptor (AT-1) type-1. Kind of experiment: Inhibitory concentration against Angiotensin II receptor type 1 with [125I]-[Sar1,Ile8]Ang II. In kind it is protein assay. The method, boiled down: as §2
The target of experiment [6] is T1, Type-2 angiotensin II receptor. Put plainly: Inhibitory concentration against Angiotensin II receptor type 2 with [125I]-[Sar1,Ile8]Ang II. The method, boiled down: as §1
Experiment [7] addresses T3, Angiotensin II receptor (Rattus norvegicus). Put plainly: Relative inhibition of angiotensin II receptor types 1 and 2. In kind it is protein assay.

This is an account of results in ChEMBL document CHEMBL1128745 (J Med Chem, 1995).

In the case of `CCCC(=O)N(CCC(=O)c1c(CC)nc(CCC)n1Cc1ccc(-c2ccccc2S(=O)(=O)NC(=O)OCCC(C)C)cc1F)c1cccnc1`, the values for the IC50 in experiment [1] and in experiment [2] were 0.25 nM and 0.32 nM, respectively. In addition, the ED30 in the experiment on Rattus norvegicus stood at 0.27 mg/kg. The IC50 ratio in experiment [3] stood at 0.78.

Regarding `CCCCOC(=O)NS(=O)(=O)c1ccccc1-c1ccc(Cn2c(CCC)nc(CC)c2C(C)=O)c(F)c1`, the IC50 in experiment [1] amounted to 1 nM; in experiment [2], 1 nM; in experiment [5], 0.09 nM; in experiment [6] it was 10 nM. Moreover, the IC50 ratio came to 111 in experiment [4] and 1 in experiment [3].

Consider `CCCc1nc(CC)c(C(=O)CCN(C(=O)c2ccncc2)c2ccccc2)n1Cc1ccc(-c2ccccc2S(=O)(=O)NC(=O)OCCC(C)C)cc1F`, for which the IC50 was determined as 0.1 nM in experiment [1] and 0.4 nM in experiment [2]. The ED30 with Rattus norvegicus is below 3 mg/kg. Further, the IC50 ratio in experiment [3] came to 0.25.

Consider `CCCc1nc(CC)c(C(=O)CCN(C(=O)c2cccnc2)c2ccccn2)n1Cc1ccc(-c2ccccc2S(=O)(=O)NC(=O)OCCC(C)C)cc1F`, for which the concentration for half-maximal inhibition (IC50) came to 0.16 nM in experiment [1] and 0.52 nM in experiment [2]. The molecule also had an ED30 with Rattus norvegicus of 0.9 mg/kg. In addition, the IC50 ratio in experiment [3] is 0.31.

With `CCCc1nc(CC)c(C(=O)CCN(C(=O)CC)c2cccnc2)n1Cc1ccc(-c2ccccc2S(=O)(=O)NC(=O)OCCC(C)C)cc1F`, the IC50 in experiment [1] was determined as 0.49 nM; in experiment [2], 0.45 nM. Also, in the experiment on Rattus norvegicus, the ED30 is 0.26 mg/kg. Moreover, in experiment [3], the IC50 ratio came to 1.09.

`CCCc1nc(CC)c(C(=O)CCN(C(=O)c2cccnc2)c2cccnc2)n1Cc1ccc(-c2ccccc2S(=O)(=O)NC(=O)OCCC(C)C)cc1`: the IC50 stood at 1 nM in experiment [1] and 0.3 nM in experiment [2]. In experiment [3], the IC50 ratio came to 3.3.

On to `CCCCOC(=O)NS(=O)(=O)c1ccccc1-c1ccc(Cn2c(CCC)nc(CC)c2C(=O)CCN(CCCC)C(=O)c2ccccc2)c(F)c1`, for which the half-maximal inhibitory concentration (IC50) in experiment [1] was 10 nM; in experiment [2], 0.3 nM. Moreover, in experiment [3], the IC50 ratio worked out at 33.

Take `CCCc1nc(CC)c(C(=O)OC)n1Cc1ccc(-c2ccccc2S(=O)(=O)NC(=O)OCCC(C)C)cc1F`: the IC50 worked out at 3 nM in experiment [1], 1 nM in experiment [2], 0.1 nM in experiment [5] and 40 nM in experiment [6]. Besides, in experiment [7], the IC50 ratio was 3.

Regarding `CCCCOC(=O)NS(=O)(=O)c1ccccc1-c1ccc(Cn2c(CCC)nc(CC)c2C(=O)OC)c(Cl)c1`, the IC50 ratio in experiment [7] is 2.3; in experiment [3], 231. For the same molecule, the half-maximal inhibitory concentration (IC50) in experiment [2] worked out at 3 nM; in experiment [5] it was 0.16 nM; in experiment [6], 37 nM.

Take `CCCc1nc(CC)c(C(=O)CCN(C(=O)c2ccccc2)c2ccccc2)n1Cc1ccc(-c2ccccc2S(=O)(=O)NC(=O)OCCC(C)C)cc1F`: the IC50 is 0.06 nM in experiment [1] and 0.1 nM in experiment [2].

On to `CCCCOC(=O)NS(=O)(=O)c1ccccc1-c1ccc(Cn2c(CCC)nc(CC)c2C(=O)CCN(C(=O)c2ccccc2)c2ccccc2)c(F)c1`, for which the values for the IC50 in experiment [1] and in experiment [2] were 0.18 nM and 0.25 nM, respectively. This molecule yielded an ED30 in the experiment with Rattus norvegicus of 1.57 mg/kg. Also, the IC50 ratio in experiment [3] worked out at 0.7.

Turning to `CCCC(=O)N(CCC(=O)c1c(CC)nc(CCC)n1Cc1ccc(-c2ccccc2S(=O)(=O)NC(=O)OCCC(C)C)cc1)c1cccnc1`, the IC50 in experiment [1] stood at 1 nM; in experiment [2], 0.4 nM. Also, in experiment [3], the IC50 ratio is 2.5.

With `CCCc1nc(CC)c(C(=O)CCN(C(=O)c2cccnc2)c2cccnc2)n1Cc1ccc(-c2ccccc2S(=O)(=O)NC(=O)OCCC(C)C)cc1F`, the results for the IC50 in experiment [1] and in experiment [2] were 0.22 nM and 0.5 nM, respectively. Further, in the experiment with Rattus norvegicus, the ED30 is 0.26 mg/kg. Moreover, the IC50 ratio in experiment [3] is 0.44.

Regarding `CCCc1nc(CC)c(C(=O)CCN(C(=O)C(C)C)c2cccnc2)n1Cc1ccc(-c2ccccc2S(=O)(=O)NC(=O)OCCC(C)C)cc1F`, the results for the IC50 in experiment [1] and in experiment [2] were 1 nM and 0.3 nM, respectively. The IC50 ratio in experiment [3] was determined as 3.3.

Take `CCCc1nc(CC)c(C(=O)CCN(C(=O)c2ccncc2)c2cccnc2)n1Cc1ccc(-c2ccccc2S(=O)(=O)NC(=O)OCCC(C)C)cc1F`: the IC50 in experiment [1] is 1 nM; in experiment [2] it was 0.7 nM. The same molecule showed an ED30 in the experiment on Rattus norvegicus of 0.4 mg/kg. Also, the IC50 ratio in experiment [3] was determined as 1.4.

Take `CCCCOC(=O)NS(=O)(=O)c1ccccc1-c1ccc(Cn2c(CCC)nc(CC)c2C(=O)CCN(C(=O)CCC)c2ccccc2)c(F)c1`: the concentration for half-maximal inhibition (IC50) is 0.15 nM in experiment [1] and 0.2 nM in experiment [2]. Moreover, in the experiment with Rattus norvegicus, the ED30 is 1.5 mg/kg. Besides, in experiment [3], the IC50 ratio was found to be 0.75.

As to `CCCc1nc(CC)c(C(=O)CCN(C(C)=O)c2cccnc2)n1Cc1ccc(-c2ccccc2S(=O)(=O)NC(=O)OCCC(C)C)cc1F`, the figures for the half-maximal inhibitory concentration (IC50) in experiment [1] and in experiment [2] were 3 nM and 0.4 nM, respectively. Moreover, in experiment [3], the IC50 ratio was determined as 7.5.
